Experimental data published in ChEMBL document CHEMBL2331332 (J Med Chem, 2013).
One block for each compound: values may come before it.

Key:
[1] = molecular target: T1, Prostaglandin E synthase (Homo sapiens, UniProt O14684); experiment: Inhibition of full-length microsomal PGES-1 (unknown origin) expressed in Escherichia coli Rosetta(DE3) using PGH2 as substrate assessed as inhibition of PGH2 conversion to PGE2 incubated 15 mins prior to substrate addition measured after 1 min by EIA
T1 sequence (O14684 whole entry): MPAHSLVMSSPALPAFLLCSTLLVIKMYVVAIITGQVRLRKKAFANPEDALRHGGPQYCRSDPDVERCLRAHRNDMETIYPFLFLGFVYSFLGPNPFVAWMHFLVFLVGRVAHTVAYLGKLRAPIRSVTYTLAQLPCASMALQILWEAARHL
How it was run: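 Reactions used 2.5 mM cofactor and 17 μM PGH2 for 1 min at 4 °C, then were stopped, and PGE2 was quantified by EIA. IC50 came from dose-response curves. Mean ± SEM, n = 3.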

[2] = tested on: Prostaglandin G/H synthase 2 (COX-2); experiment: Inhibition of COX-2 (unknown origin)-mediated TMPD oxidation using PGG2 as substrate at 100 uM incubated 15 mins prior to substrate addition measured after 36 secs by spectrophotometric analysis; details: Homo sapiens
[3] = molecular target: T2, Polyunsaturated fatty acid 5-lipoxygenase (Homo sapiens) (UniProt P09917); experiment: Inhibition of 5-LOX (unknown origin) at 10 uM by human whole blood LTB4 assay
T2 sequence (whole entry): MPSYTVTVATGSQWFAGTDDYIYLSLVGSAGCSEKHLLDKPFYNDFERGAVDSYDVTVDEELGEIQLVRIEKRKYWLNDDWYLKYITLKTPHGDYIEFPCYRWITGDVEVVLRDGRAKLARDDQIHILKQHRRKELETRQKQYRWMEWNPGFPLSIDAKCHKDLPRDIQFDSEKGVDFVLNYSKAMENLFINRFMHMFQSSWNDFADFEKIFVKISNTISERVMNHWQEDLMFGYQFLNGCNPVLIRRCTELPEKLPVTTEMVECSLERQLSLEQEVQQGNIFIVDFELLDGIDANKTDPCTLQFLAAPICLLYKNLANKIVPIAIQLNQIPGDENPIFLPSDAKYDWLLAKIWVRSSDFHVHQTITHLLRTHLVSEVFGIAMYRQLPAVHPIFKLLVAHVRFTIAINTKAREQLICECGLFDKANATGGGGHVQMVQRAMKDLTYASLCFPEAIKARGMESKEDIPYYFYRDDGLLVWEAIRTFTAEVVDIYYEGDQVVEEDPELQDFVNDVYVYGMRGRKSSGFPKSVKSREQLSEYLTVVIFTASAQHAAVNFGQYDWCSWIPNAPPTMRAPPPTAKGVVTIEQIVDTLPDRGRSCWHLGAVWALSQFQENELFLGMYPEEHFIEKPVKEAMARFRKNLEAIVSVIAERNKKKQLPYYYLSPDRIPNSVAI

[4] = molecular target: T1, Prostaglandin E synthase; experiment: Inhibition of PGES-1 in human whole blood assessed as LPS-induced PGE2 formation incubated for 15 mins prior to LPS addition measured after 24 hrs by EIA
How it was run: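 Fresh heparinized blood came from healthy volunteers free of NSAIDs for at least 14 days. It was preincubated 15 min at 37 °C with compound or DMSO vehicle. LPS (final 100 μg/mL) was then added for 24 h at 37 °C. Plasma was obtained by centrifugation at 4 °C, and PGE2 was read by EIA.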

[5] = molecular target: T2, Polyunsaturated fatty acid 5-lipoxygenase (Homo sapiens); experiment: Inhibition of 5-LOX-mediated LTB4 formation in human whole blood at 10 uM incubated for 20 mins prior to substrate addition measured after 0.5 hrs by EIA in presence of calcium ionophore A23187
How it was run: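 Human whole blood was stimulated with calcium ionophore A23187 (final 20 μg/mL) for 0.5 h at 37 °C to induce LTB4 formation. Compounds were tested at 10 μM.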

[6] = tested on: Prostaglandin G/H synthase 1 (COX-1); experiment: Inhibition of COX-1 (unknown origin)-mediated TMPD oxidation using PGG2 as substrate at 100 uM incubated 15 mins prior to substrate addition measured after 36 secs by spectrophotometric analysis; details: Homo sapiens

Structure (SMILES): O=C(CCCSc1nnc(-c2ccccc2)c(-c2ccccc2)n1)c1ccccc1
IC50 [1]: 50.8 µM

Structure (SMILES): CC1=NN(c2ccc([N+](=O)[O-])cc2)C(=O)/C1=N\Nc1ccccc1C(=O)O
inhibition [2]: 2.5%
inhibition [3]: 10%
IC50 [4]: 17 µM
inhibition [5]: < 1%
IC50 [1]: 0.01 µM
inhibition [6]: 1%

Structure (SMILES): Cc1ccc([N+](=O)[O-])cc1NC(=O)CSc1nnc(CC(=O)Nc2ccccc2)n1C
IC50 [1]: 0.1 µM

Structure (SMILES): Cc1cccc(C)c1NCc1nnc(SCC(=O)Nc2ccc(F)cc2)n1-c1ccccc1
IC50 [1]: 9.2 µM

Structure (SMILES): Cc1nc2sc3c(c2c(=O)n1/N=C/c1cc([N+](=O)[O-])cc([N+](=O)[O-])c1O)CCCC3
IC50 [4]: 130 µM
IC50 [1]: 1.8 µM

Structure (SMILES): Cc1ccc([N+](=O)[O-])cc1NC(=O)CSc1nnc(-c2ccccc2C)n1C
IC50 [1]: 54.5 µM

Structure (SMILES): C=CCSc1nnc2c(n1)OC(c1ccc(-c3cccc([N+](=O)[O-])c3)o1)Nc1ccccc1-2 (configuration not stated)
IC50 [4]: > 200 µM
IC50 [1]: 1.6 µM

Structure (SMILES): Cc1ccc(Cl)c(NC(=O)CSc2nnc(CNc3c(C)cccc3C)n2C)c1
IC50 [1]: 0.2 µM

Structure (SMILES): COc1ccc(C(=O)CSc2nnc(-c3ccco3)c(-c3ccco3)n2)cc1
IC50 [1]: 5 µM

Structure (SMILES): Cc1ccc([N+](=O)[O-])cc1NC(=O)CSc1nnc(CNc2ccc(Cl)cc2)n1C
IC50 [1]: 0.033 µM

Structure (SMILES): COc1ccc(CN2C(=O)/C(=C/c3ccc(OCc4ccc([N+](=O)[O-])cc4)c(Br)c3)S/C2=N\c2ccccc2)cc1
IC50 [4]: 120 µM
IC50 [1]: 0.038 µM

Structure (SMILES): Clc1ccc(/C=C/c2cc(-c3ccc(-c4ccccc4)cc3)nc3ccc4ccccc4c23)cc1
inhibition [2]: 1.8%
inhibition [3]: 10%
IC50 [4]: 8.5 µM
inhibition [5]: < 1%
IC50 [1]: 0.0065 µM
inhibition [6]: < 1%

Structure (SMILES): CC(C)(C)C(=O)CSc1nnc(-c2ccccc2)c(-c2ccccc2)n1
IC50 [1]: 17.8 µM

Structure (SMILES): CCn1c2ccccc2c2cc(-c3cc(C(=O)O)c4c(ccc5ccccc54)n3)ccc21
IC50 [4]: > 200 µM
IC50 [1]: 0.1 µM

Structure (SMILES): Cc1ccc([N+](=O)[O-])cc1NC(=O)CSc1nnc(CSCc2ccccc2)n1C
IC50 [1]: 0.24 µM

Structure (SMILES): Cc1ccc([N+](=O)[O-])cc1NC(=O)CSc1nnc(CNc2c(C)cccc2C)n1C
inhibition [2]: < 1%
inhibition [3]: 8%
IC50 [4]: 0.7 µM
inhibition [5]: < 1%
IC50 [1]: 0.0093 µM
inhibition [6]: < 1%

Structure (SMILES): CCOC(=O)c1ccc(NC(=O)CSc2nnc(CNc3c(C)cccc3C)n2C)cc1
IC50 [1]: 5.4 µM

Structure (SMILES): Cc1ccc2[nH]c3c(c2c1)CCC/C3=N\N=C1/CCCc2c1[nH]c1ccc(C)cc21
IC50 [4]: > 200 µM
IC50 [1]: 5 µM

Structure (SMILES): COc1ccc(C(=O)CSc2nnc(-c3ccc(OC)cc3)c(-c3ccc(OC)cc3)n2)cc1
IC50 [1]: 1 µM

Structure (SMILES): CCn1c(CNc2ccc(C)cc2C)nnc1SCC(=O)c1ccc(C)cc1
IC50 [1]: 7.5 µM

Structure (SMILES): C/C(=N\NC(=O)c1ccc([N+](=O)[O-])c(C)c1)c1cccc(NC(=O)COc2ccc(Cl)cc2Cl)c1
IC50 [4]: 66 µM
IC50 [1]: 0.057 µM

Structure (SMILES): CC1=NN(c2ccc(Cl)c(Cl)c2)C(=O)/C1=C/c1cc(Br)ccc1OCC(=O)O
IC50 [4]: 18.5 µM
IC50 [1]: 0.17 µM

Structure (SMILES): CCCCCCCCCSc1nnc(-c2ccc(OC)cc2)c(-c2ccc(OC)cc2)n1
IC50 [1]: 32.9 µM

Structure (SMILES): CC(c1ccccc1)N1C(=O)c2ccc(C(=O)Nc3cc(Cl)ccc3C(=O)O)cc2C1=O (configuration not stated)
inhibition [3]: < 1%
IC50 [4]: 1.4 µM
inhibition [5]: < 1%
IC50 [1]: 0.002 µM

Structure (SMILES): O=C(CSc1nnc(-c2ccccc2)c(-c2ccccc2)n1)C12CC3CC(CC(C3)C1)C2
IC50 [1]: 13.9 µM

Structure (SMILES): COc1cc(-c2cc(C(=O)O)c3c(ccc4ccccc43)n2)ccc1OCCCC#N
inhibition [2]: 1%
inhibition [3]: < 1%
IC50 [4]: 4.4 µM
inhibition [5]: < 1%
IC50 [1]: 0.0011 µM
inhibition [6]: 4.1%

Structure (SMILES): O=C(CSc1ncc(-c2ccccc2)nn1)c1ccccc1
IC50 [1]: 32.5 µM

Structure (SMILES): Cc1ccc(C)c(NC(=O)CSc2nnc(CNc3c(C)cccc3C)n2-c2ccccc2)c1
IC50 [1]: 13.6 µM

Structure (SMILES): Cc1ccc(-c2nnc(SCC(=O)c3ccc(CC(N)=O)s3)nc2-c2ccc(C)cc2)cc1
IC50 [1]: 0.64 µM

Structure (SMILES): O=C(COC(=O)c1ccc2c(c1)C(=O)N(c1ccc(Oc3ccccc3)cc1)C2=O)c1ccc(Br)cc1
IC50 [4]: 200 µM
IC50 [1]: 1.7 µM

Structure (SMILES): Cc1ccc(C(=O)O)cc1-c1ccc(/C=C2\SC(=O)N(CC(=O)Nc3ccccc3)C2=O)o1
IC50 [4]: 160 µM
IC50 [1]: 1.2 µM

Further lines, results first:

IC50 [1]: > 100 µM
Structure (SMILES): Clc1ccc(CSc2nnc(-c3ccccc3)c(-c3ccccc3)n2)cc1

IC50 [1]: 10.4 µM
Structure (SMILES): O=C(CSc1nc(-c2ccccc2)c(-c2ccccc2)[nH]1)c1ccccc1

IC50 [1]: 0.48 µM
Structure (SMILES): Cc1ccc(-c2nnc(SCC(=O)c3c[nH]c4ccccc34)nc2-c2ccc(C)cc2)cc1

IC50 [1]: 0.5 µM
Structure (SMILES): O=C(CSc1nnc(-c2ccccc2)c(-c2ccccc2)n1)c1c[nH]c2ccccc12

inhibition [2]: -2.2%
inhibition [3]: 39%
IC50 [4]: 8.5 µM
inhibition [5]: < 1%
IC50 [1]: 0.0097 µM
inhibition [6]: < 1%
Structure (SMILES): COc1cc(NC(=O)c2nn3c(C(F)(F)F)cc(-c4ccc(Br)cc4)nc3c2Cl)cc([N+](=O)[O-])c1

IC50 [4]: 200 µM
IC50 [1]: 0.1 µM
Structure (SMILES): O=C(N/N=C/c1ccc([N+](=O)[O-])cc1)c1cc(OCc2ccccc2)c(OCc2ccccc2)c(OCc2ccccc2)c1

IC50 [1]: 45.4 µM
Structure (SMILES): CCCCCCCSc1nnc(-c2ccc(OC)cc2)c(-c2ccc(OC)cc2)n1

IC50 [1]: 19.4 µM
Structure (SMILES): Cc1cccc(C)c1NCc1nnc(SCc2ccc(Cl)cc2)n1-c1ccccc1

inhibition [3]: 30%
IC50 [4]: 6.2 µM
inhibition [5]: < 1%
IC50 [1]: 0.0046 µM
Structure (SMILES): Cc1cc(C)c2oc(-c3ccc(C)c(NC(=O)c4cccc([N+](=O)[O-])c4)c3)nc2c1

IC50 [1]: 0.71 µM
Structure (SMILES): Cc1ccc([N+](=O)[O-])cc1NC(=O)CSc1nnc(CNC(=O)COc2c(C)cccc2C)n1C

IC50 [1]: 5.1 µM
Structure (SMILES): CCn1c(CNc2ccc(C)cc2C)nnc1SCC(=O)Nc1ccc(C)cc1

IC50 [1]: 0.8 µM
Structure (SMILES): Cc1ccc([N+](=O)[O-])cc1NC(=O)CSc1nnc(Cc2ccccc2)n1C

IC50 [1]: 9.6 µM
Structure (SMILES): O=C(CSc1nnc(-c2ccccc2)c(-c2ccccc2)n1)c1cccs1

IC50 [1]: 0.91 µM
Structure (SMILES): C=CCn1c(SCC(=O)c2ccc3c(c2)Cc2ccccc2-3)nnc1-c1ccc(OC)cc1

IC50 [1]: 0.93 µM
Structure (SMILES): COc1ccc(OC)c(NC(=O)CSc2nnc(CNc3c(C)cccc3C)n2C)c1

IC50 [1]: 3.1 µM
Structure (SMILES): COc1ccc(-c2nnc(SCC(=O)Nc3ccc(Cl)cc3)nc2-c2ccc(OC)cc2)cc1

IC50 [1]: 2.1 µM
Structure (SMILES): Cc1[nH]c2ccccc2c1C(=O)C(C)Sc1nnc(-c2ccccc2)c(-c2ccccc2)n1 (configuration not stated)

IC50 [1]: 0.29 µM
Structure (SMILES): O=C1COc2ccc(C(=O)CSc3nnc(-c4ccccc4)c(-c4ccccc4)n3)cc2N1

IC50 [1]: 12.6 µM
Structure (SMILES): C=CCn1c(CNc2c(C)cccc2C)nnc1SCC(=O)Nc1ccccc1C

IC50 [1]: 0.054 µM
Structure (SMILES): CCn1c(CNC(=O)c2ccc(C)cc2)nnc1SCC(=O)Nc1cc([N+](=O)[O-])ccc1C

IC50 [1]: 2.5 µM
Structure (SMILES): O=C(CSc1nnc(-c2ccccc2)c(-c2ccccc2)n1)c1ccccc1

IC50 [1]: > 100 µM
Structure (SMILES): Cc1ccc(N2CCn3c(SCC(=O)Nc4cc(C)ccc4C)nnc32)cc1

IC50 [1]: 3.6 µM
Structure (SMILES): Cc1ccc(C)c(NC(=O)CSc2nnc(CNc3c(C)cccc3C)n2C)c1

IC50 [4]: > 200 µM
IC50 [1]: 1.7 µM
Structure (SMILES): Cn1c(=O)c(/C(=N/Nc2ccc([N+](=O)[O-])cc2[N+](=O)[O-])c2nnn[nH]2)c(O)c2ccccc21
